In ChEMBL document CHEMBL2429797, “2,5,6-trisubstituted imidazo[2,1-b][1,3,4]thiadiazoles: search for antihyperlipidemic agents” (Eur J Med Chem, 2013):
Calls of active or inactive are those of the source. No cut-off for these calls is given here.

Tests used:
Rattus norvegicus [1] = assay: Ratio of LDL level in serum to HDL level in serum in Triton-X-100-induced hyperlipidemia Wistar albino rat model at 250 mg/kg, po qd for 7 days; assay type: functional
Method in brief: (§1)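 Triton-X-100 hyperlipidemic male Wistar rats, n = 6 per group, dosed orally for 7 days in 5% CMC. Serum lipids were measured and risk ratios calculated per NCEP (2002): total cholesterol:HDL (atherogenic index) and LDL:HDL.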

Rattus norvegicus [2] = assay: Antihyperlipidemic activity in Triton-X-100-induced hyperlipidemia Wistar albino rat model assessed as reduction of triglyceride level in serum at 250 mg/kg, po qd for 7 days; assay type: functional
Method in brief: (§2)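 Male Wistar albino rats (200–250 g), fasted 18 h, then given a single i.p. injection of Triton-X-100 (100 mg/kg) in saline. Starting 72 h later, dosed orally once daily for 7 days with suspension in 5% CMC; six per group. Retro-orbital blood taken under ether; serum separated at 2500 × g, 15 min, 4 °C, and lipids assayed. Mean ± SEM, n = 6.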

Rattus norvegicus [3] = assay: Antihyperlipidemic activity in Triton-X-100-induced hyperlipidemia Wistar albino rat model assessed as reduction of LDL level in serum at 250 mg/kg, po qd for 7 days; assay type: functional; method in brief: as §2
Rattus norvegicus [4] = assay: Antihyperlipidemic activity in Triton-X-100-induced hyperlipidemia Wistar albino rat model assessed as reduction of total cholesterol level in serum at 250 mg/kg, po qd for 7 days; assay type: functional; method in brief: as §2
Rattus norvegicus [5] = assay: Antihyperlipidemic activity in Triton-X-100-induced hyperlipidemia Wistar albino rat model assessed as reduction of VLDL level in serum at 250 mg/kg, po qd for 7 days; assay type: functional; method in brief: as §2
Rattus norvegicus [6] = assay: Ratio of total cholesterol level in serum to HDL level in serum in Triton-X-100-induced hyperlipidemia Wistar albino rat model at 250 mg/kg, po qd for 7 days; assay type: functional; method in brief: as §1
Rattus norvegicus [7] = assay: Antihyperlipidemic activity in Triton-X-100-induced hyperlipidemia Wistar albino rat model assessed as increase of HDL level in serum at 250 mg/kg, po qd for 7 days; assay type: functional; method in brief: as §2
Rattus norvegicus [8] = assay: Hepatotoxicity in Triton-X-100-induced hyperlipidemia Wistar albino rat model assessed as SGPT level in serum at 250 mg/kg, po qd for 7 days; assay type: toxicity, organism-based; parameters: dose 250 mg/kg, route oral; conditions: in vivo, 168 h
Method in brief: (§3)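 Serum from Triton-X-100 hyperlipidemic male Wistar rats, dosed orally daily for 7 days in 5% CMC. Blood taken retro-orbitally under ether. Assays: alanine transferase and aspartate transferase reported in IU, alkaline phosphatase in KA units. Normal ranges are given alongside.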

Rattus norvegicus [9] = assay: Hepatotoxicity in Triton-X-100-induced hyperlipidemia Wistar albino rat model assessed as SGOT level in serum at 250 mg/kg, po qd for 7 days; assay type: toxicity, organism-based; parameters: dose 250 mg/kg, route oral; conditions: in vivo, 168 h; method in brief: as §3
Rattus norvegicus [10] = assay: Protective activity against Triton-X-100-induced hepatotoxicity in Wistar albino rat assessed as mild cytoplasmic fatty infiltration and mild granular degeneration in liver at 250 mg/kg, po qd for 7 days; assay type: functional, organism-based; parameters: dose 250 mg/kg
Rattus norvegicus [11] = assay: Hepatotoxicity in Triton-X-100-induced hyperlipidemia Wistar albino rat model assessed as alkaline phosphatase level in serum at 250 mg/kg, po qd for 7 days; assay type: toxicity, organism-based; parameters: dose 250 mg/kg, route oral; conditions: in vivo, 168 h; method in brief: as §3
Rattus norvegicus [12] = assay: Protective activity against Triton-X-100-induced hepatotoxicity in Wistar albino rat assessed as mild cytoplasmic fatty infiltration and mild to moderate granular degeneration in liver at 250 mg/kg, po qd for 7 days; assay type: functional, organism-based; parameters: dose 250 mg/kg

Row | SMILES | Ratio (Rattus norvegicus [1]) | Activity (Rattus norvegicus [2]) [mg/dL] | Activity (Rattus norvegicus [3]) [mg/dL] | Activity (Rattus norvegicus [4]) [mg/dL] | Activity (Rattus norvegicus [5]) [mg/dL] | Ratio (Rattus norvegicus [6]) | Activity (Rattus norvegicus [7]) [mg/dL] | Activity (Rattus norvegicus [8]) [IU] | Activity (Rattus norvegicus [9]) [IU] | Activity (Rattus norvegicus [10]) | Activity (Rattus norvegicus [11]) [KA] | Activity (Rattus norvegicus [12])
1 | COc1ccc(/N=C/c2c(-c3ccccc3)nc3sc(-c4ccc5c(c4)OCO5)nn23)cc1 | 2.24 | 84.98 | 64.73 | 113.98 | 18.46 | 3.95 | 28.83 | – | – | – | – | –
2 | O=C(N/N=C/c1c(-c2ccc(Cl)cc2)nc2sc(-c3ccc4c(c3)OCO4)nn12)c1ccccc1 | 1.97 | 80.67 | 59.12 | 107.87 | 16.34 | 3.6 | 29.93 | – | – | – | – | –
3 | NS(=O)(=O)c1ccc(/N=C/c2c(-c3ccc(Cl)cc3)nc3sc(-c4ccc5c(c4)OCO5)nn23)cc1 | 1.54 | 79.54 | 52.23 | 101.56 | 14.73 | 3 | 33.78 | 28.6 | 51.7 | Active | 29.3 | –
4 | CC(C)OC(=O)C(C)(C)Oc1ccc(C(=O)c2ccc(Cl)cc2)cc1 [FENOFIBRATE] | 1.46 | 71.23 | 51.68 | 102.24 | 13.67 | 2.9 | 35.21 | 26.43 | 49.45 | – | 28.33 | –
5 | C(=N\c1ccccc1)/c1c(-c2ccccc2)nc2sc(-c3ccc4c(c3)OCO4)nn12 | 2.62 | 89.12 | 65.85 | 118.23 | 21.54 | 4.7 | 25.12 | – | – | – | – | –
6 | Clc1ccc(-c2nc3sc(-c4ccc5c(c4)OCO5)nn3c2/C=N/c2ccc(Br)cc2)cc1 | 1.63 | 83.43 | 53.82 | 103.54 | 16.85 | 3.15 | 32.85 | 29.3 | 58.8 | – | 26.6 | Active
7 | Cc1ccc(/N=C/c2c(-c3ccccc3)nc3sc(-c4ccc5c(c4)OCO5)nn23)cc1 | 2.84 | 88.43 | 66.32 | 114.36 | 22.83 | 4.89 | 23.34 | – | – | – | – | –
8 | Brc1ccc(/N=C/c2c(-c3ccccc3)nc3sc(-c4ccc5c(c4)OCO5)nn23)cc1 | 2.57 | 86.89 | 63.74 | 112.78 | 19.86 | 4.55 | 24.78 | – | – | – | – | –
9 | O=C(O)c1ccc(/N=C/c2c(-c3ccc(Cl)cc3)nc3sc(-c4ccc5c(c4)OCO5)nn23)cc1 | 1.43 | 76.89 | 49.94 | 96.12 | 15.85 | 2.76 | 34.78 | 26.8 | 48.3 | Active | 29.5 | –
10 | Fc1ccc(/N=C/c2c(-c3ccc(Cl)cc3)nc3sc(-c4ccc5c(c4)OCO5)nn23)cc1Cl | 1.63 | 80.45 | 54.95 | 99.89 | 15.43 | 2.97 | 33.57 | 27.8 | 56.5 | Active | 27.3 | –
11 | Cc1ccc(/N=C/c2c(-c3ccc(Cl)cc3)nc3sc(-c4ccc5c(c4)OCO5)nn23)cc1 | 2.36 | 85.67 | 68.84 | 113.28 | 18.35 | 3.89 | 29.12 | – | – | – | – | –
12 | O=[N+]([O-])c1ccc(/N=C/c2c(-c3ccc(Cl)cc3)nc3sc(-c4ccc5c(c4)OCO5)nn23)cc1 | 1.84 | 82.56 | 58.24 | 105.56 | 18.13 | 3.34 | 31.54 | 28.3 | 49.9 | – | 28.8 | –
13 | COc1ccc(/N=C/c2c(-c3ccc(Cl)cc3)nc3sc(-c4ccc5c(c4)OCO5)nn23)cc1 | 1.9 | 83.56 | 59.85 | 107.83 | 16.86 | 3.44 | 31.34 | – | – | – | – | –
14 | Cc1cccc(/N=C/c2c(-c3ccc(Cl)cc3)nc3sc(-c4ccc5c(c4)OCO5)nn23)c1 | 2.23 | 86.23 | 62.83 | 113.72 | 19.93 | 4.04 | 28.12 | – | – | – | – | –
